PMI activator – phosphomannose isomerase (human) activation; P34949; activation factor at 20 µM; purified human PMI, coupled resazurin fluorescence, 20 min; stronger effect = higher value; 1 = vehicle control, 0 substrate-free wells; hit rate 0.005% among 190,000; AID 1214;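 active means activation factor of 2 or more at 20 µM, relative to plate controls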
Target sequence (P34949 whole entry, looked up): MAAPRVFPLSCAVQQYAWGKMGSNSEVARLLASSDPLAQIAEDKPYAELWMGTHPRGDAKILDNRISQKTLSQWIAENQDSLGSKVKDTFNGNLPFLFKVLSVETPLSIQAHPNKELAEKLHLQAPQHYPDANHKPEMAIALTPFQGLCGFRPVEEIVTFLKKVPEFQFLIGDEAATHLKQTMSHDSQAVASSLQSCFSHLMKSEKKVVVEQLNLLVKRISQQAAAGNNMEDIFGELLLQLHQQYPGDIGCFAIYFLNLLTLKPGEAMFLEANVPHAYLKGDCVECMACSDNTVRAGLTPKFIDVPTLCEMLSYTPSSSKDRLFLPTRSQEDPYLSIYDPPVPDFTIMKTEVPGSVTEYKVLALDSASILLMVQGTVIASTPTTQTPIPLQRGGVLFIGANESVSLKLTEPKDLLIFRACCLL
PTEN del growth – PTEN-deleted cell growth suppression; HCT116 PTEN-null viability, CellTiter-Glo, 60 h; stronger effect = lower value; viability, % at 10 µM; hit rate 1.2% among 140,000; AID 827;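 active means viability at or below a set limit, 4 SD under the median of all tested compounds, cut at about 3.7% in these data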;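 further: PTEN knockout HCT116 line with beta catenin targeted HCT116 as companion control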
PMI act hi M6P – PMI (human) activation, high substrate. coupled PMI enzyme assay, resazurin fluorescence, 20 min; stronger effect = higher value; 1 = untreated enzyme, 0 = substrate-free blank. activation factor at 20 µM. hit rate 0.34% among 190,000. AID 1216;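 active means activation factor of 2 or more at 20 µM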
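Test system: Human PMI in coupled enzyme assay | Input: 15 ng/mL PMI | Medium: HEPES-buffered pH 7.4 with magnesium and detergent | Compound: One concentration, 20 µM, in 1% DMSO | Incubation: Enzyme reaction with compound 20 min at room temperature | Detection: Diaphorase-driven resazurin-to-resorufin fluorescence, excitation 544, emission 590 nm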
L major viab – reduces viability of Leishmania major promastigotes; resazurin fluorescence viability; inhibition, % at 10 µM; hit rate 9% among 200,000; in the data active means inhibition above about 50%;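 further: promastigotes grown with compound for 44 hours at 28 °C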
bCat KO growth – beta-catenin-lacking colon tumor cell growth suppression; hit rate 1.5% among 140,000; HCT116 beta-catenin knockout viability, CellTiter-Glo, 60 h; stronger effect = lower value; AID 818; viability, % at 10 µM;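 active means viability at or under a set limit, the compound median less 4 SD, cut at about 6% in these data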;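 further: 0% = Hyamine 1622 control at 20 µM and 100% = untreated cell control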
An asterisk follows results filed as active; x = no result given. The list is not random: actives were taken first. Their share in the collection is about 9.6%.

SMILES | PMI activator | PTEN del growth | PMI act hi M6P | L major viab | bCat KO growth
CC(Nc1ccccc1)c1cc(Cl)ccc1O (stereo not given) | 1 | 101 | 1 | 96* | 84
C=CCN=c1scc(-c2ccc(F)cc2)n1/N=C/c1ccccn1 | 0.9 | 55 | 0.9 | 9 | 59
CCCn1c(NCc2cc(C)ccc2O)nc2ccccc21 | 0.9 | 62 | 0.9 | 77* | 73
COc1cccc(NC(=O)N(CCCN2CCOCC2)C(C)c2cc3cccc(OC)c3o2)c1 (stereo not given) | 0.9 | 79 | 1 | 13 | 77
O=C(Nc1ccc(Cl)c(Cl)c1)Nc1ccc(N2CCCC2)c(S(=O)(=O)Nc2ccccc2Cl)c1 | 0.9 | 1.4* | 1 | 99* | 1.6*
COCCn1c(-c2ccccc2)nc2c(c(=O)c3ccccc3n2C)c1=O | 1 | 93 | 0.9 | 6 | 72
CC(=O)NN1C(=O)/C(=C\c2ccc(Cl)cc2)SC1=S | 1 | x | 1 | 41 | x
COc1ccc(Cl)cc1-c1nc(SCC(=O)NC(C)C(C)C)n[nH]1 (stereo not given) | 1 | x | 1 | 17 | x
CSc1nc2ccsc2c(=O)n1-c1ccccc1 | 1 | x | 1 | 1 | x
COc1ccc(N=C2S/C(=C\c3ccc(N4CCOCC4)o3)C(=O)N2CCc2c[nH]c3ccccc23)cc1 | 0.8 | 1.6* | 0.7 | 100* | 1.9*
COc1ccc(OC)c(NC(=O)C2=C(C)NC(=O)NC2c2cccs2)c1 (stereo not given) | 1 | x | 0.9 | -4 | x
CC1=NNC(=O)C1CCC(=O)N/N=C\c1ccccc1[N+](=O)[O-] (stereo not given) | 0.9 | 103 | 0.9 | -6 | 101
COc1ccc(NS(=O)(=O)c2ccc(NC(=O)c3ccc(N(C)S(C)(=O)=O)cc3)cc2)c(OC)c1 | 1 | 66 | 1.1 | 54* | 71
COC(=O)Cn1c(=NC(=O)c2ccc(S(=O)(=O)N3CCc4ccccc4C3)cc2)sc2cc(OC)ccc21 | 1 | 87 | 1 | 87* | 85
Cc1ccc(C(C)C)cc1OCC(=O)N/N=C/c1ccc2c(c1)OCCO2 | 0.8 | 89 | 0.9 | 90* | 82
CCCn1c(SCC(=O)c2ccc3c(c2)NC(=O)CO3)nc2ccccc21 | 1.2 | 28 | 1.1 | 2 | 4.6*
COc1ccccc1C1C(C(=O)c2cc3ccccc3o2)=C(O)C(=O)N1CCN1CCOCC1 (stereo not given) | 1.6 | 114 | 1.8 | -5 | 105
Cc1c(Cl)cccc1NC(=O)C1NC(=O)CC1c1ccccc1 (stereo not given) | 1 | 87 | 0.9 | -2 | 91
Cc1ccc(C)c(C(=O)COc2ccccc2[N+](=O)[O-])c1 | 0.8 | 1.6* | 0.9 | 30 | 1.9*
CCCn1c(Nc2ccccc2C)nc2ccccc21 | 1 | 89 | 0.9 | 50 | 84
CCN1C(=O)C2(SC(NC(C)=O)=NN2C(C)=O)c2cc(C)cc(C)c21 (stereo not given) | 1 | 92 | 1.1 | 71* | 88
Cc1ccc(-c2nn(-c3cc(N4CCNCC4)ccc3[N+](=O)[O-])c(=O)c3ccccc23)cc1 | 1 | x | 1 | 101* | x
Cc1cccc(C)c1OCC(O)CN1CCC(CN2C(=O)c3cccc4cccc(c34)C2=O)CC1 (stereo not given) | 1 | 1.2* | 1 | 93* | 1.1*
COc1cccc(C2CC(c3ccccc3)=NN2S(=O)(=O)c2ccc(C)cc2)c1OC (stereo not given) | 1.1 | x | 1 | 61* | x
O=C1CCC([N+](=O)[O-])C(c2ccc(Cl)cc2)N1 (stereo not given) | 1 | 88 | 1 | -1 | 90
SMILES | PMI activator | PTEN del growth | PMI act hi M6P | L major viab | bCat KO growth
Cc1nc2ncnn2c(N2CCN(C(c3ccccc3)c3ccccc3)CC2)c1C | 0.9 | 78 | 1 | 68* | 90
O=C(CN1C(=O)COc2ccccc21)NCc1ccc(C(=O)O)cc1 | 1.1 | 97 | 1 | -6 | 107
Cc1nnc2c3ccccc3c(Cl)nn12 | 0.8 | x | 0.9 | -3 | x
CCOC(=O)CNC(c1ccccc1)c1cc(Br)ccc1NC(=O)CCN1CCOCC1 (stereo not given) | 0.8 | 73 | 0.9 | 98* | 68
CCn1c(N2CCN(S(=O)(=O)c3ccccc3C(F)(F)F)CC2)nc2ccccc21 | 0.9 | 84 | 1 | 74* | 78
Cc1ccc(N(CC(=O)NCc2ccc3c(c2)OCO3)S(=O)(=O)c2c(C)noc2C)cc1 | 0.8 | 71 | 0.9 | 59* | 83
COc1ccccc1C1CC(c2ccc(Br)cc2)=NN1C(=O)c1cccnc1 (stereo not given) | 0.9 | 31 | 1 | 51* | 31

Compound activity as filed in PubChem.
